Experimental data taken from ChEMBL document CHEMBL1137535, “Structure-activity relationship of antileishmanials neolignan analogues” (2007).

Assays:
Leishmania amazonensis = test: Antileishmanial activity against Leishmania amazonensis MHOM/BR/75-josefa in mouse peritoneal macrophages at 80 ug/mL after 48 hrs relative to control; assay type: functional
Procedure, shortened: (§1)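 BALB/c peritoneal macrophages, 2 · 10⁵ cells per chamber in DMEM, held 2 h at 37 °C in 4% CO₂/air. They were then infected for 4 h with 8 · 10⁵ stationary-phase promastigotes in DMEM with 5% heat-inactivated FCS and antibiotics. After washing off free parasites, compound was added in quadruplicate for 48 h. Monolayers were methanol-fixed and Giemsa-stained, and amastigotes counted per 200 cells. Result is % growth inhibition versus untreated controls.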

[1] = (§2) Toxicity against BALB/c mouse macrophages assessed as cell viability; assay type: functional, Macrophage; design: concentration or dose not given beside the values
Leishmania donovani = test: Antileishmanial activity against Leishmania donovani LD-1/MHOM/SD/00-1S in mouse peritoneal macrophages at 80 ug/mL after 48 hrs relative to control; assay type: functional; procedure, shortened: as §1
[2] = Toxicity against BALB/c mouse macrophages assessed as disrupted cells; assay type: functional, Macrophage
Macrophage = test: as §2; assay type: functional; design: concentration or dose not given beside the values

In the case of `CSc1ccccc1OCC(=O)c1ccc(Cl)cc1`, the inhibition at 80 µg/mL (Leishmania amazonensis) is reported as 8.8%, the Activity [1] is reported as >80% and the inhibition at 80 µg/mL (Leishmania donovani) is reported as 5.8%.

With `COc1ccc(C(=O)C(C)Sc2ccc(C)cc2)cc1OC` (configuration not stated) the inhibition at 80 µg/mL (Leishmania amazonensis) was 100% and the inhibition at 80 µg/mL (Leishmania donovani) was 100%.

For `CC(Sc1ccc(Cl)cc1)C(=O)c1ccccc1` (configuration not stated), the inhibition at 80 µg/mL (Leishmania amazonensis) was 100%, the Activity [1] was >80% and the inhibition at 80 µg/mL (Leishmania donovani) was 94.1%.

With `COc1ccc(C(=O)C(C)Sc2ccc(Cl)cc2)cc1OC` (configuration not stated) the inhibition at 80 µg/mL (Leishmania amazonensis) was 63.3%, the Activity [1] was >80% and the inhibition at 80 µg/mL (Leishmania donovani) was 22%.

For `C[C@H](Sc1ccc(Cl)cc1)[C@H](O)c1ccccc1` (relative stereo), the inhibition at 80 µg/mL (Leishmania amazonensis) was 50.6%, the Activity [1] was >80% and the inhibition at 80 µg/mL (Leishmania donovani) was 45.2%.

With `COc1ccc(C(=O)C(C)Sc2ccccc2)cc1OC` (configuration not stated) the Activity [2] was >80%.

With `CC(C(=O)c1ccccc1)S(=O)(=O)c1ccc(Cl)cc1` (configuration not stated) the inhibition at 80 µg/mL (Leishmania amazonensis) was 0%, the Activity [1] was >80% and the inhibition at 80 µg/mL (Leishmania donovani) was 0%.

For `O=C(CSc1ccc(Cl)cc1)c1ccccc1`, the inhibition at 80 µg/mL (Leishmania amazonensis) was 38.8%, the Activity [1] was >80% and the inhibition at 80 µg/mL (Leishmania donovani) was 37.2%.

With MEGLUMINE ANTIMONATE the inhibition (Leishmania amazonensis) was 28.2%, the Activity (Macrophage) was > 80% and the inhibition (Leishmania donovani) was 26%.

For `O=C(CSc1ccc(Cl)cc1)c1ccc(Cl)cc1`, the inhibition at 80 µg/mL (Leishmania amazonensis) was 50.5%, the Activity [1] was >80% and the inhibition at 80 µg/mL (Leishmania donovani) was 0%.

In the case of `C/C=C/c1ccc(OC(C)C(=O)c2ccc(OC)c(OC)c2)c(OC)c1` (configuration not stated), the inhibition at 80 µg/mL (Leishmania amazonensis) is reported as 34.2%, the Activity [1] is reported as >80% and the inhibition at 80 µg/mL (Leishmania donovani) is reported as 50%.

With `COc1ccc(C(=O)COc2ccc(Cl)cc2)cc1OC` the inhibition at 80 µg/mL (Leishmania amazonensis) was 17.7%, the Activity [1] was >80% and the inhibition at 80 µg/mL (Leishmania donovani) was 0%.

With `COc1ccc(C(=O)C(C)Oc2c(OC)cccc2OC)cc1OC` (configuration not stated) the inhibition at 80 µg/mL (Leishmania amazonensis) was 37.9%, the Activity [1] was >80% and the inhibition at 80 µg/mL (Leishmania donovani) was 49.9%.

In the case of `CC(Sc1ccc(N)cc1)C(=O)c1ccccc1` (configuration not stated), the inhibition at 80 µg/mL (Leishmania amazonensis) is reported as 0%, the Activity [1] is reported as >80% and the inhibition at 80 µg/mL (Leishmania donovani) is reported as 28.8%.

In the case of `COc1ccc(C(=O)C(C)Sc2ccc(N)cc2)cc1OC` (configuration not stated), the Activity [2] is reported as >80%.

For `COc1ccc([C@@H](O)[C@H](C)Sc2ccc(C)cc2)cc1OC` (relative stereo), the inhibition at 80 µg/mL (Leishmania amazonensis) was 40.6%, the Activity [1] was >80% and the inhibition at 80 µg/mL (Leishmania donovani) was 0%.

For `CC(C(=O)c1ccccc1)[S+]([O-])c1ccc(Cl)cc1` (configuration not stated), the inhibition at 80 µg/mL (Leishmania amazonensis) was 20.7%, the Activity [1] was >80% and the inhibition at 80 µg/mL (Leishmania donovani) was 0%.

For `COc1ccc(C(=O)C(C)S(=O)(=O)c2ccc(C)cc2)cc1OC` (configuration not stated), the inhibition at 80 µg/mL (Leishmania amazonensis) was 7%, the Activity [1] was >80% and the inhibition at 80 µg/mL (Leishmania donovani) was 0%.

For `CC(=O)O[C@H](c1ccccc1)[C@H](C)Sc1ccc(Cl)cc1` (relative stereo), the inhibition at 80 µg/mL (Leishmania amazonensis) was 0%, the Activity [1] was >80% and the inhibition at 80 µg/mL (Leishmania donovani) was 0%.

In the case of `COc1ccc([C@@H](O)[C@H](C)Sc2ccc(Cl)cc2)cc1OC` (relative stereo), the inhibition at 80 µg/mL (Leishmania amazonensis) is reported as 36.1%, the Activity [1] is reported as >80% and the inhibition at 80 µg/mL (Leishmania donovani) is reported as 0%.

In the case of `O=C(COc1ccccc1)c1ccccc1`, the inhibition at 80 µg/mL (Leishmania amazonensis) is reported as 44%, the Activity [1] is reported as >80% and the inhibition at 80 µg/mL (Leishmania donovani) is reported as 40%.

With `Cc1ccc(SC(C)C(=O)c2ccccc2)cc1` (configuration not stated) the Activity [2] was >80%.

For `CC(Sc1ccccc1)C(=O)c1ccccc1` (configuration not stated), the inhibition at 80 µg/mL (Leishmania amazonensis) was 78.1%, the Activity [1] was >80% and the inhibition at 80 µg/mL (Leishmania donovani) was 70.2%.
